Laboratory results published in ChEMBL document CHEMBL1255500, “Safety and pharmacokinetics of the antiorthopoxvirus compound ST-246 following repeat oral dosing in healthy adult subjects” (Antimicrob Agents Chemother, 2010).

Legend:
[1] = Cmax in healthy human at 800 mg/day, po administered for 21 days measured at day 6; format: ADME, organism-based; set-up: dose 800 mg/day, route oral; conditions: in vivo
Method in brief: (§1)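 Healthy adult volunteers, 8 per dose group, in the nonfasted state. Each took one oral dose daily for 21 days, within 30 min after a standard light meal (400 to 450 cal, ~25% fat). Venous blood was drawn predose and postdose on days 1, 6 and 21. Plasma was stored at −70°C and assayed by validated LC-MS/MS with an analog internal standard (range 50 to 4,000 ng/ml). AUCtau and Cmax were obtained by noncompartmental analysis.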

[2] = Cmax in healthy human at 250 mg/day, po administered for 21 days measured at day 6; format: ADME, organism-based; set-up: dose 250 mg/day, route oral; conditions: in vivo; method in brief: as §1
[3] = AUC in healthy human at 400 mg/day, po administered for 21 days measured at day 6; format: ADME, organism-based; conditions: plasma; method in brief: as §1
[4] = AUC in healthy human at 400 mg/day, po administered for 21 days measured at day 1; format: ADME, organism-based; conditions: plasma
Method in brief: (§2)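 Phase I randomized, double-blind, placebo-controlled escalating multiple-dose study; 8 nonfasting healthy adults per dose group, one oral dose daily within 30 min after a standard light meal (400 to 450 cal, ~25% fat) for 21 days. Plasma was sampled serially on days 1, 6 and 21 (72 h after the last dose) and stored at −70°C. ST-246 was measured by validated LC-MS/MS with an analog internal standard (plasma range 50 to 4,000 ng/ml). Parameters (AUCtau, Cmax, Tmax, t1/2) came from noncompartmental analysis.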

[5] = Tmax in healthy human at 250 to 800 mg/day, po administered for 21 days measured at day 6; format: ADME, organism-based; conditions: in vivo; method in brief: as §2
Homo sapiens [6] = test: Toxicity in healthy human assessed as incidence of abnormal eye sensation at 800 mg/day, po administered for 21 days; format: organism-based; conditions: in vivo, 504 h
Method in brief: (§3)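 Randomized, double-blind, placebo-controlled escalating study; 8 active and 2 placebo subjects per dose group, oral daily dosing after a standard light meal for 21 days. Safety was followed through adverse event reporting, vital signs, physical exam, hematology, blood chemistry, urinalysis and ECGs, with clinic visits at weeks 1 to 3. Laboratory AEs were graded by DAIDS criteria. Results are the number and percentage of subjects reporting each treatment-emergent AE.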

Homo sapiens [7] = test: Toxicity in healthy human assessed as incidence of somnolence at 800 mg/day, po administered for 21 days; format: organism-based; conditions: in vivo, 504 h; method in brief: as §3
[8] = Half life in healthy human at 250 mg/day, po administered for 21 days measured at day 21; format: ADME, organism-based; conditions: in vivo
Method in brief: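 Healthy nonfasted volunteers took one oral dose daily for 21 days after a standard light meal. Plasma was sampled for 72 h after the last dose on day 21 (days 21 to 24) and quantified by validated LC-MS/MS. Terminal t1/2 was derived noncompartmentally from the observed elimination rate constant (λz), and mean and median were given.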

[9] = Cmax in healthy human at 400 mg/day, po administered for 21 days measured at day 1; format: ADME, organism-based; set-up: dose 400 mg/day, route oral; conditions: in vivo; method in brief: as §1
Homo sapiens [10] = test: Toxicity in healthy human assessed as incidence of dry mouth at 800 mg/day, po administered for 21 days; format: organism-based; conditions: in vivo, 504 h; method in brief: as §3
[11] = Half life in healthy human at 800 mg/day, po administered for 21 days measured at day 21; format: ADME, organism-based; conditions: in vivo; method in brief: as §2
Homo sapiens [12] = test: Toxicity in healthy human assessed as incidence of headache at 250 mg/day, po administered for 21 days; format: organism-based; conditions: in vivo, 504 h; method in brief: as §3
Homo sapiens [13] = test: Toxicity in healthy human assessed as incidence of urticaria at 800 mg/day, po administered for 21 days; format: organism-based; conditions: in vivo, 504 h; method in brief: as §3
Homo sapiens [14] = test: Toxicity in healthy human assessed as incidence of nausea at 250 mg/day, po administered for 21 days; format: organism-based; conditions: in vivo, 504 h; method in brief: as §3
[15] = AUC in healthy human at 250 mg/day, po administered for 21 days measured at day 21; format: ADME, organism-based; conditions: plasma; method in brief: as §1
Homo sapiens [16] = test: Toxicity in healthy human assessed as incidence of nausea at 400 mg/day, po administered for 21 days; format: organism-based; conditions: in vivo, 504 h; method in brief: as §3
[17] = AUC in healthy human at 800 mg/day, po administered for 21 days measured at day 21; format: ADME, organism-based; conditions: plasma; method in brief: as §1
[18] = AUC in healthy human at 250 mg/day, po administered for 21 days measured at day 6; format: ADME, organism-based; conditions: plasma; method in brief: as §1
[19] = Half life in healthy human at 400 mg/day, po administered for 21 days measured at day 21; format: ADME, organism-based; conditions: in vivo; method in brief: as §2
Homo sapiens [20] = test: Toxicity in healthy human assessed as incidence of flatulence at 400 mg/day, po administered for 21 days; format: organism-based; conditions: in vivo, 504 h; method in brief: as §3
Homo sapiens [21] = test: Toxicity in healthy human assessed as incidence of fatigue at 250 mg/day, po administered for 21 days; format: organism-based; conditions: in vivo, 504 h; method in brief: as §3
Homo sapiens [22] = test: Toxicity in healthy human assessed as incidence of treatment-emergent adverse events at 250 mg/day, po administered for 21 days; format: organism-based; conditions: in vivo, 504 h; method in brief: as §3
[23] = Cmax in healthy human at 800 mg/day, po administered for 21 days measured at day 1; format: ADME, organism-based; set-up: dose 800 mg/day, route oral; conditions: in vivo; method in brief: as §1
Homo sapiens [24] = test: Toxicity in healthy human assessed as incidence of abnormal eye sensation at 250 mg/day, po administered for 21 days; format: organism-based; conditions: in vivo, 504 h; method in brief: as §3
Homo sapiens [25] = test: Toxicity in healthy human assessed as incidence of fatigue at 400 mg/day, po administered for 21 days; format: organism-based; conditions: in vivo, 504 h; method in brief: as §3
[26] = Tmax in healthy human at 250 to 800 mg/day, po administered for 21 days measured at day 1; format: ADME, organism-based; conditions: in vivo; method in brief: as §2
Homo sapiens [27] = test: Toxicity in healthy human assessed as incidence of headache at 400 mg/day, po administered for 21 days; format: organism-based; conditions: in vivo, 504 h; method in brief: as §3
[28] = Cmax in healthy human at 250 mg/day, po administered for 21 days measured at day 1; format: ADME, organism-based; set-up: dose 250 mg/day, route oral; conditions: in vivo; method in brief: as §1
Homo sapiens [29] = test: Toxicity in healthy human assessed as incidence of nausea at 800 mg/day, po administered for 21 days; format: organism-based; conditions: in vivo, 504 h; method in brief: as §3
Homo sapiens [30] = test: Toxicity in healthy human assessed as incidence of abnormal eye sensation at 400 mg/day, po administered for 21 days; format: organism-based; conditions: in vivo, 504 h; method in brief: as §3
Homo sapiens [31] = test: Toxicity in healthy human assessed as incidence of urticaria at 250 mg/day, po administered for 21 days; format: organism-based; conditions: in vivo, 504 h; method in brief: as §3
Homo sapiens [32] = test: Toxicity in healthy human assessed as incidence of fatigue at 800 mg/day, po administered for 21 days; format: organism-based; conditions: in vivo, 504 h; method in brief: as §3
[33] = AUC in healthy human at 250 mg/day, po administered for 21 days measured at day 1; format: ADME, organism-based; conditions: plasma; method in brief: as §2
[34] = AUC in healthy human at 800 mg/day, po administered for 21 days measured at day 1; format: ADME, organism-based; conditions: plasma; method in brief: as §1
[35] = Cmax in healthy human at 400 mg/day, po administered for 21 days measured at day 6; format: ADME, organism-based; set-up: dose 400 mg/day, route oral; conditions: in vivo; method in brief: as §1
Homo sapiens [36] = test: Toxicity in healthy human assessed as incidence of dry mouth at 400 mg/day, po administered for 21 days; format: organism-based; conditions: in vivo, 504 h; method in brief: as §3
Homo sapiens [37] = test: Toxicity in healthy human assessed as incidence of flatulence at 800 mg/day, po administered for 21 days; format: organism-based; conditions: in vivo, 504 h; method in brief: as §3
[38] = Cmax in healthy human at 400 mg/day, po administered for 21 days measured at day 21; format: ADME, organism-based; conditions: in vivo; method in brief: as §2
Homo sapiens [39] = test: Toxicity in healthy human assessed as incidence of somnolence at 400 mg/day, po administered for 21 days; format: organism-based; conditions: in vivo, 504 h; method in brief: as §3
[40] = AUC in healthy human at 400 mg/day, po administered for 21 days measured at day 21; format: ADME, organism-based; set-up: dose 400 mg/day, route oral; conditions: plasma; method in brief: as §2
Homo sapiens [41] = test: Toxicity in healthy human assessed as incidence of somnolence at 250 mg/day, po administered for 21 days; format: organism-based; conditions: in vivo, 504 h; method in brief: as §3
Homo sapiens [42] = test: Toxicity in healthy human assessed as incidence of dry mouth at 250 mg/day, po administered for 21 days; format: organism-based; conditions: in vivo, 504 h; method in brief: as §3
[43] = Tmax in healthy human at 250 to 800 mg/day, po administered for 21 days measured at day 21; format: ADME, organism-based; conditions: in vivo; method in brief: as §2
Homo sapiens [44] = test: Toxicity in healthy human assessed as incidence of treatment-emergent adverse events at 800 mg/day, po administered for 21 days; format: organism-based; conditions: in vivo, 504 h; method in brief: as §3
[45] = AUC in healthy human at 800 mg/day, po administered for 21 days measured at day 6; format: ADME, organism-based; conditions: plasma; method in brief: as §1
Homo sapiens [46] = test: Toxicity in healthy human assessed as incidence of headache at 800 mg/day, po administered for 21 days; format: organism-based; conditions: in vivo, 504 h; method in brief: as §3
Homo sapiens [47] = test: Toxicity in healthy human assessed as incidence of urticaria at 400 mg/day, po administered for 21 days; format: organism-based; conditions: in vivo, 504 h; method in brief: as §3
Homo sapiens [48] = test: Toxicity in healthy human assessed as incidence of flatulence at 250 mg/day, po administered for 21 days; format: organism-based; conditions: in vivo, 504 h; method in brief: as §3

O=C(NN1C(=O)[C@@H]2[C@@H]3C=C[C@@H]([C@H]4C[C@@H]34)[C@@H]2C1=O)c1ccc(C(F)(F)F)cc1 [TECOVIRIMAT]
Cmax [1]: 2340 ng/mL
Cmax [2]: 1210 ng/mL
AUC at 504 h [3]: 15400 ng·h/mL
AUC at 504 h [4]: 13100 ng·h/mL
Tmax [5]: 2.63 h
Activity (Homo sapiens [6]): 12.5%
Activity (Homo sapiens [7]): 12.5%
half-life [8]: 18.8 h
Cmax [9]: 1390 ng/mL
Activity (Homo sapiens [10]): 12.5%
half-life [11]: 20.7 h
Activity (Homo sapiens [12]): 37.5%
Activity (Homo sapiens [13]): 0%
Activity (Homo sapiens [14]): 0%
AUC at 504 h [15]: 10100 ng·h/mL
Activity (Homo sapiens [16]): 0%
AUC at 504 h [17]: 22700 ng·h/mL
AUC at 504 h [18]: 11900 ng·h/mL
half-life [19]: 19.8 h
Activity (Homo sapiens [20]): 0%
Activity (Homo sapiens [21]): 12.5%
Activity (Homo sapiens [22]): 75%
Cmax [23]: 2280 ng/mL
Activity (Homo sapiens [24]): 0%
Activity (Homo sapiens [25]): 0%
Tmax [26]: 2.88 h
Activity (Homo sapiens [27]): 0%
Cmax [28]: 985 ng/mL
Activity (Homo sapiens [29]): 12.5%
Activity (Homo sapiens [30]): 0%
Activity (Homo sapiens [31]): 0%
Activity (Homo sapiens [32]): 0%
AUC at 504 h [33]: 9100 ng·h/mL
AUC at 504 h [34]: 21000 ng·h/mL
Cmax [35]: 1300 ng/mL
Activity (Homo sapiens [36]): 0%
Activity (Homo sapiens [37]): 25%
Cmax [38]: 1460 ng/mL
Activity (Homo sapiens [39]): 0%
AUC at 504 h [40]: 16200 ng·h/mL
Activity (Homo sapiens [41]): 0%
Activity (Homo sapiens [42]): 0%
Tmax [43]: 2.67 h
Activity (Homo sapiens [44]): 62.5%
AUC at 504 h [45]: 23400 ng·h/mL
Activity (Homo sapiens [46]): 25%
Activity (Homo sapiens [47]): 0%
Activity (Homo sapiens [48]): 0%
